ChEMBL document CHEMBL1240422, “Design, synthesis and biological evaluation of 3,5-diaryl-isoxazoline/isoxazole-pyrrolobenzodiazepine conjugates as potential anticancer agents” (2010)
Activity calls are given as the source filed them. No cut-off for these calls is given here.

Key:
[1] = tested on: HL-60(TB); experiment: Anticancer activity against human HL-60(TB) cells after 48 hrs by SRB assay; type: functional; settings: HL-60, 48 h
[2] = tested on: MOLT-4; experiment: Anticancer activity against human MOLT4 cells after 48 hrs by SRB assay; type: functional; settings: MOLT-4, 48 h
[3] = tested on: RPMI-8226; experiment: Anticancer activity against human RPMI8226 cells after 48 hrs by SRB assay; type: functional; settings: RPMI-8226, 48 h
[4] = tested on: A549; experiment: Anticancer activity against human A549 cells after 48 hrs by SRB assay; type: functional; settings: A549, 48 h
Outline: (§1)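 Grown in RPMI 1640 with 10% FBS and 2 mM L-glutamine at 37 °C, 5% CO2. Seeded at densities set by doubling time, then preincubated 24 h. Continuous 48 h drug exposure at four concentrations (0.1, 1, 10, 100), triplicate wells. Fixed with cold TCA (final 10%) at 4 °C, 60 min. Stained with 0.4% SRB in 1% acetic acid, eluted with 10 mM Tris base, read at 540/690 nm. Percent growth versus control wells.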

[5] = tested on: EKVX; experiment: Anticancer activity against human EKVX cells after 48 hrs by SRB assay; type: functional
[6] = tested on: HOP-92; experiment: Anticancer activity against human HOP92 cells after 48 hrs by SRB assay; type: functional; settings: HOP-92, 48 h
[7] = tested on: NCI-H226; experiment: Anticancer activity against human NCI-H226 cells after 48 hrs by SRB assay; type: functional; settings: NCI-H226, 48 h
[8] = tested on: HCC 2998; experiment: Anticancer activity against human HCC2998 cells after 48 hrs by SRB assay; type: functional; settings: HCC 2998, 48 h
[9] = tested on: HCT-116; experiment: Anticancer activity against human HCT116 cells after 48 hrs by SRB assay; type: functional; settings: HCT-116, 48 h
[10] = tested on: HT-29; experiment: Anticancer activity against human HT-29 cells after 48 hrs by SRB assay; type: functional; settings: HT-29, 48 h
[11] = tested on: SW-620; experiment: Anticancer activity against human SW620 cells after 48 hrs by SRB assay; type: functional; settings: SW-620, 48 h
[12] = tested on: SNB-19; experiment: Anticancer activity against human SNB19 cells after 48 hrs by SRB assay; type: functional; settings: SNB-19, 48 h
[13] = tested on: SNB-75; experiment: Anticancer activity against human SNB75 cells after 48 hrs by SRB assay; type: functional; settings: SNB-75, 48 h
[14] = tested on: U-251; experiment: Anticancer activity against human U251 cells after 48 hrs by SRB assay; type: functional; settings: U-251, 48 h
[15] = tested on: Malme-3M; experiment: Anticancer activity against human MALME-3M cells after 48 hrs by SRB assay; type: functional
[16] = tested on: M14; experiment: Anticancer activity against human M14 cells after 48 hrs by SRB assay; type: functional; settings: M14, 48 h
[17] = tested on: SK-MEL-2; experiment: Anticancer activity against human SK-MEL-2 cells after 48 hrs by SRB assay; type: functional; settings: SK-MEL-2, 48 h
[18] = tested on: OVCAR-3; experiment: Anticancer activity against human OVCAR-3 cells after 48 hrs by SRB assay; type: functional; settings: OVCAR-3, 48 h
[19] = tested on: OVCAR-4; experiment: Anticancer activity against human OVCAR4 cells after 48 hrs by SRB assay; type: functional; settings: OVCAR-4, 48 h
[20] = tested on: OVCAR-5; experiment: Anticancer activity against human OVCAR5 cells after 48 hrs by SRB assay; type: functional; settings: OVCAR-5, 48 h
[21] = tested on: OVCAR-8; experiment: Anticancer activity against human OVCAR8 cells after 48 hrs by SRB assay; type: functional; settings: OVCAR-8, 48 h
[22] = tested on: 786-0; experiment: Anticancer activity against human 786-0 cells after 48 hrs by SRB assay; type: functional; settings: 786-0, 48 h
[23] = tested on: A498; experiment: Anticancer activity against human A498 cells after 48 hrs by SRB assay; type: functional; settings: A498, 48 h
[24] = tested on: ACHN; experiment: Anticancer activity against human ACHN cells after 48 hrs by SRB assay; type: functional
[25] = tested on: CAKI-1; experiment: Anticancer activity against human Caki1 cells after 48 hrs by SRB assay; type: functional; settings: CAKI-1, 48 h
[26] = tested on: RXF 393; experiment: Anticancer activity against human […] cells after 48 hrs by SRB assay; type: functional; settings: RXF 393, 48 h
[27] = tested on: TK-10; experiment: Anticancer activity against human TK10 cells after 48 hrs by SRB assay; type: functional; settings: TK-10, 48 h
[28] = tested on: MCF7; experiment: Anticancer activity against human MCF7 cells after 48 hrs by SRB assay; type: functional; settings: MCF7, 48 h; outline: as §1
[29] = tested on: MDA-MB-231; experiment: Anticancer activity against human MDA-MB-231 cells after 48 hrs by SRB assay; type: functional; settings: MDA-MB-231, 48 h
[30] = Anticancer activity against human Hs 578T cells after 48 hrs by SRB assay; type: functional
[31] = tested on: MDA-MB-435; experiment: Anticancer activity against human MDA-MB-435 cells after 48 hrs by SRB assay; type: functional; settings: MDA-MB-435, 48 h
[32] = tested on: BT-549; experiment: Anticancer activity against human BT549 cells after 48 hrs by SRB assay; type: functional; settings: BT-549, 48 h
[33] = tested on: MDA-MB-468; experiment: Anticancer activity against human MDA-MB-468 cells after 48 hrs by SRB assay; type: functional; settings: MDA-MB-468, 48 h
[34] = tested on: DU-145; experiment: Anticancer activity against human DU145 cells after 48 hrs by SRB assay; type: functional; settings: DU-145, 48 h
[35] = tested on: PC-3; experiment: Anticancer activity against human PC3 cells after 48 hrs by SRB assay; type: functional; settings: PC-3, 48 h; outline: as §1
[36] = tested on: SK-MEL-5; experiment: Anticancer activity against human SK-MEL-5 cells after 48 hrs by SRB assay; type: functional; settings: SK-MEL-5, 48 h
[37] = tested on: UACC-257; experiment: Anticancer activity against human UACC257 cells after 48 hrs by SRB assay; type: functional; settings: UACC-257, 48 h
[38] = tested on: A-375; experiment: Cell cycle arrest in human A375 cells assessed as accumulation at G0/G1 phase at 4 uM after 24 hrs using propidium iodide staining by FACS; type: functional
Outline: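 Treated A375 cells (24 h) were harvested with trypsin-EDTA and fixed in ice-cold 70% ethanol (4 °C, 30 min). After a PBS wash, they were incubated with 1 mg/mL RNase A (37 °C, 30 min) and stained with propidium iodide solution containing trisodium citrate and Triton X-100. DNA content was measured by flow cytometry on 20,000 events. Controls were DMSO-treated.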

[39] = tested on: A-375; experiment: Induction of apoptosis in human A375 cells assessed as reduction in CDK2 protein level at 4 uM after 24 hrs by Western blotting; type: functional, cell-based
Outline: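 A375 cells were treated for 24 h and lysed in ice-cold RIPA buffer (1% NP-40, 0.5% deoxycholate, 0.1% SDS, protease inhibitors). Protein was quantified by Bradford assay, and 30 µg/lane was run on 12% SDS-PAGE and transferred to PVDF. Membranes were blocked 2 h at RT in TBST with 5% blocker, incubated with primary antibody overnight at 4 °C, then with HRP secondary (1:2000, 1 h, RT). Detection was by chemiluminescence, with β-actin as loading control.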

[40] = tested on: A-375; experiment: Induction of apoptosis in human A375 cells assessed as caspase3 activation at 4 uM after 24 hrs by fluorimetry; type: functional, cell-based
Outline: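 Caspase-3 activity was measured by a fluorometric assay on lysates of treated and untreated A375 cells.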

Work on COc1ccc(C2=NOC(c3cc(OC)c(OC)c(OC)c3)C2)cc1OCCCCOc1cc2c(cc1OC)C(=O)N1CCC[C@H]1C=N2 (stereo not given in full) yielded a GI50 [1] of 180 nM, a GI50 [2] of 200 nM and a GI50 [3] of 240 nM. The GI50 [4] was 260 nM, the GI50 [5] was 460 nM and the GI50 [6] was 310 nM. It also gave a GI50 [7] of 170 nM, a GI50 [8] of 190 nM and a GI50 [9] of 180 nM. For the same compound, the GI50 [10] was 360 nM, the GI50 [11] was 230 nM and the GI50 [12] was 340 nM. The GI50 [13] was 320 nM, the GI50 [14] was 300 nM and the GI50 [15] was 210 nM. The GI50 [16] was 180 nM, the GI50 [17] was 230 nM and the GI50 [18] was 270 nM. It also gave a GI50 [19] of 400 nM, a GI50 [20] of 420 nM and a GI50 [21] of 370 nM. For the same compound, the GI50 [22] was 280 nM, the GI50 [23] was 180 nM and the GI50 [24] was 280 nM. For the same compound, the GI50 [25] was 250 nM, the GI50 [26] was 210 nM and the GI50 [27] was 280 nM. The GI50 [28] was 200 nM, the GI50 [29] was 190 nM and the GI50 [30] was 160 nM. It also gave a GI50 [31] of 170 nM, a GI50 [32] of 90 nM and a GI50 [33] of 220 nM. For the same compound, the GI50 [34] was 580 nM, the GI50 [35] was 2480 nM and the GI50 [36] was 160 nM. The GI50 [37] was 270 nM, the Activity [38] was 95.2% and the Activity [39] was “Active”. The Activity [40] was “Active”.
